Experimental data published in ChEMBL document CHEMBL4765423, “Antikinetoplastid SAR study in 3-nitroimidazopyridine series: Identification of a novel non-genotoxic and potent anti-T. b. brucei hit-compound with improved pharmacokinetic properties” (Eur J Med Chem, 2020).

Columns and labels:
[1] = Electrochemical behavior of the compound assessed as redox potential corrected toward normal hydrogen electrode by cyclic voltammetry
Leishmania infantum = assay: Antileishmanial activity against Leishmania infantum MHOM/MA/67/ITMAP-263 axenic amastigotes assessed as inhibition of parasitic metabolic activity incubated for 48 hrs by steady Glow reagent based luminescence assay; assay type: functional, organism-based; conditions: MHOM/MA/67/ITMAP-263, 48 h
How it was run: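 Luciferase-expressing promastigotes were acidified (pH 5.4, 24 h, 24 °C) and then held 24 h at 37 °C to give axenic amastigotes. These were used at 2×10⁶/mL with compound (DMSO <0.5%), in duplicate, for 48 h at 37 °C. Luciferase luminescence was read. EC50 came from non-linear regression, as the mean of three independent experiments.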

[2] = Cytotoxicity against human HepG2 cells assessed as reduction in cell viability after 72 hrs by MTT assay; assay type: cell-based
How it was run: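 MTT was applied at 0.5 mg/mL for 2 h, formazan was dissolved in DMSO, and absorbance read at 570 nm with a 630 nm reference. Doxorubicin was the positive control. CC50 was taken from the dose-response curve, as the mean of three experiments.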

Leishmania donovani [3] = assay: Antileishmanial activity against Leishmania donovani MHOM/IN/00/DEVI promastigotes assessed as inhibition of parasitic metabolic activity measured after 72 hrs by MTT assay; assay type: functional, organism-based
How it was run: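 Log-phase promastigotes at 10⁶/mL were grown in Schneider's medium with 20% FCS at 27 °C. Compound was added from DMSO stock (final <0.5% v/v), in duplicate, for 72 h. Metabolic activity was read by MTT (4 h, 27 °C) and absorbance at 570 nm. EC50 came from non-linear dose-response regression, as the mean of ≥3 independent experiments.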

[4] = Selectivity index, ratio of CC50 for human HepG2 cells to EC50 for antileishmanial activity against Leishmania infantum MHOM/MA/67/ITMAP-263 axenic amastigotes; assay type: toxicity; conditions: read-out: Ratio CC50/EC50
[5] = tested on: Trypanosoma brucei brucei; assay: Antitrypanosomal activity against bloodstream form Trypanosoma brucei brucei AnTat 1.9 trypomastigotes assessed as reduction in parasite viability incubated for 69 hrs by Alamar Blue dye based assay; assay type: functional, organism-based; conditions: AnTat 1.9, 69 h
How it was run: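 BSF parasites were cultured in MEM/Baltz medium with 20% heat-inactivated horse serum, mercaptoethanol, L-cysteine and bathocuproine, at 37 °C and 5% CO₂. Cells were seeded at 2000 parasites/100 µL with compound from DMSO, in duplicate, for 69 h. Alamar Blue was added for 5 h and fluorescence read (ex 530/em 590 nm). EC50 came from non-linear regression over three independent experiments.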

[6] = Selectivity index, ratio of CC50 for human HepG2 cells to EC50 for antileishmanial activity against Leishmania donovani MHOM/IN/00/DEVI promastigotes; assay type: toxicity; conditions: read-out: Ratio CC50/EC50
[7] = Selectivity index, ratio of CC50 for human HepG2 cells to EC50 for Trypanosoma brucei brucei trypomastigotes AnTat 1.9; assay type: toxicity; conditions: read-out: Ratio CC50/EC50
[8] = Aqueous solubility of compound; assay type: physicochemical; conditions: buffer
Leishmania donovani [9] = assay: Antileishmanial activity against Leishmania donovani amastigotes infected in human THP1 cells assessed as reduction in parasite infection treated with compound at 24 hrs post infection and measured after 120 hrs by Giemsa staining-based assay; assay type: functional, organism-based; conditions: THP-1
How it was run: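 THP-1 cells were differentiated with PMA (50 ng/mL, 48 h). They were infected 10:1 with promastigotes acidified at pH 5.4, for 24 h. Compound was added (DMSO <0.5%), in duplicate, and cells were incubated 120 h at 37 °C, 5% CO₂. Cells were methanol-fixed and Giemsa-stained, and ≥200 cells were counted for % infected macrophages. IC50 came from regression, as the mean of ≥3 experiments.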

Albumin = Albumin (Homo sapiens, UniProt P02768); assay: Binding affinity to human albumin incubated for 4 hrs by LC-MS analysis; assay type: ADME; conditions: read-out: PB (converted)
Sequence of Albumin (P02768 whole entry): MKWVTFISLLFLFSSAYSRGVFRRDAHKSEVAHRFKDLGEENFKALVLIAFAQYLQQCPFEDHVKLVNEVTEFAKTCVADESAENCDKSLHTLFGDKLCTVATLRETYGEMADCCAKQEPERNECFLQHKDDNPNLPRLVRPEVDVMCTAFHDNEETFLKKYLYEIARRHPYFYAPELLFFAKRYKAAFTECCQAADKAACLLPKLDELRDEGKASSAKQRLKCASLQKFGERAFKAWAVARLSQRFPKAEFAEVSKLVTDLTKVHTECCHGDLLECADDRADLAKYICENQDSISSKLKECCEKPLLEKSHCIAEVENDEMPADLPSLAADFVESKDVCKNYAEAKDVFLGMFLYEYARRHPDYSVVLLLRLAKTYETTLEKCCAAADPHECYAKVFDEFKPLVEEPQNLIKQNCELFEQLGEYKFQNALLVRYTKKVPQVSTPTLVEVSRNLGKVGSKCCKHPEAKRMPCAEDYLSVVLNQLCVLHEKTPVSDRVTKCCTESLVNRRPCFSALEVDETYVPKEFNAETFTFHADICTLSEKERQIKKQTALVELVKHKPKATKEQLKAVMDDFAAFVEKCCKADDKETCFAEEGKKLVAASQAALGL

[10] = Microsomal stability in CD-1 mouse liver microsomes assessed as half life in presence of NADP measured up to 40 mins by LC-MS analysis; assay type: ADME, Microsome
How it was run: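 Compound was incubated in duplicate with female CD-1 mouse microsomes at 37 °C in 50 mM phosphate, pH 7.4. An NADP-regenerating system was present (MgCl₂ 5 mM, NADP 1 mM, G6PDH 0.4 U/mL, G6P 5 mM).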

[11] = Permeability of the compound in pH 7.4 Prisma HT buffer at 100 uM incubated for 4 hrs by PAMPA-BBB assay method

| Activity [1] [V] | EC50 (Leishmania infantum) [µM] | EC50 [5] [nM] | solubility [8] | EC50 (Leishmania donovani [9]) [µM] | fraction unbound at 4 h (Albumin) | half-life [10] [min] | Compound | CC50 at 72 h [2] [µM] | EC50 (Leishmania donovani [3]) [nM] | selectivity ratio [4] | selectivity ratio [6] | selectivity ratio [7] | Papp at 4 h, 100 µM [11] [×10⁻⁶ cm/s] |
| --- | --- | --- | --- | --- | --- | --- | --- | --- | --- | --- | --- | --- | --- |
| -0.83 |  |  |  |  |  |  | CSc1ccc(OCc2ncc([N+](=O)[O-])n2C)cc1 [FEXINIDAZOLE] |  |  |  |  |  |  |
| -0.7 | 17.8 | > 50000 |  |  |  |  | O=[N+]([O-])c1c(CSc2ccccc2)nc2c(Br)cc(Cl)cn12 | > 31.2 | > 12500 | > 1.8 |  |  |  |
| -0.74 |  | 85 | Insoluble |  |  |  | O=[N+]([O-])c1cnc2c(Sc3ccc(Cl)cc3)cc(Cl)cn12 | > 7.8 | 2500 |  | > 3.1 | > 92.8 |  |
|  | > 100 | 7200 |  |  |  |  | CS(=O)(=O)Cc1nc2c(Br)cc(Cl)cn2c1N | > 125 | > 12500 |  |  |  |  |
|  | 0.8 | 1200 |  | > 10 |  |  | O=[N+]([O-])c1c(CS(=O)(=O)c2cccnc2)nc2c(Sc3ccc(Cl)cc3)cc(Cl)cn12 | > 31.2 | 500 | > 39 | > 62.4 | > 26 |  |
|  | 77.8 | 25 | Soluble |  | 0.13 | 27 | O=[N+]([O-])c1c(CS(=O)(=O)c2cccnc2)nc2c(Br)cc(Cl)cn12 | > 62.5 | 800 | > 0.8 | > 78 | > 2500 |  |
| -0.61 |  |  |  |  |  |  | CC1CS(=O)(=O)CCN1/N=C/c1ccc([N+](=O)[O-])o1 (stereo unspecified) [NIFURTIMOX] |  |  |  |  |  |  |
| -0.58 |  | 170 |  |  |  |  | O=[N+]([O-])c1c(CS(=O)(=O)c2ccccc2)nc2c(Sc3ccc(Cl)cc3)cc(C(F)(F)F)cn12 | > 7.8 | 1900 |  | > 4.1 | > 45.9 |  |
|  |  | 20 |  |  |  |  | C[S+]([O-])Cc1nc2c(Br)cc(Cl)cn2c1[N+](=O)[O-] (stereo unspecified) | 51.4 |  |  |  | 2570 |  |
| -0.6 | > 3.1 | 4000 |  |  |  |  | O=[N+]([O-])c1c(CS(=O)(=O)c2ccccc2)nc2c(Br)cc(C(F)(F)F)cn12 | > 15.6 | 6200 |  | > 2.5 | > 3.9 |  |
|  | 10.3 | 67 |  |  | 0.011 | 12 | CS(=O)(=O)Cc1nc2c(Sc3ccc(Cl)cc3)cc(Cl)cn2c1[N+](=O)[O-] | > 31.2 | 1200 | > 3 | > 26 | > 466 |  |
|  | 46.3 | > 50000 |  |  |  |  | O=[N+]([O-])c1c(CO)nc2c(Br)cc(Cl)cn12 | > 125 | > 12500 | > 5.4 |  |  |  |
| -0.69 |  |  | Insoluble |  |  |  | O=[N+]([O-])c1c(CS(=O)(=O)c2ccccc2)nc2c(Nc3ccccc3)cc(Cl)cn12 | > 3.9 |  |  |  |  |  |
|  |  |  |  |  |  |  | Cn1c(=O)c2[nH]cnc2n(C)c1=O.O [THEOPHYLLINE] |  |  |  |  |  | 0.47 |
| -0.76 | 5 | 1800 |  |  |  |  | Cc1cc(Sc2ccc(Cl)cc2)c2nc(CS(=O)(=O)c3ccccc3)c([N+](=O)[O-])n2c1 | > 62.5 | 2600 | 12.5 | > 24 | > 34.7 |  |
|  | 7.9 | > 50000 |  |  |  |  | O=[N+]([O-])c1c(CO)nc2c(Sc3ccc(Cl)cc3)cc(Cl)cn12 | > 15.6 | 4000 | > 2 | > 3.9 |  |  |
|  |  | 2200 | Insoluble |  |  |  | CSCc1nc2c(Br)cc(Cl)cn2c1[N+](=O)[O-] | > 15.6 |  |  |  | > 7.1 |  |
| -0.65 |  |  |  |  | 0.035 | 12 | O=[N+]([O-])c1c(CS(=O)(=O)c2ccccc2)nc2c(Br)cc(Cl)cn12 |  |  |  |  |  |  |
|  | 15.9 | 400 |  |  |  |  | O=[N+]([O-])c1cnc2c(Br)cc(Cl)cn12 | 16.2 | 9300 | 1 | 1.7 | 40.5 |  |
|  |  |  | Insoluble |  |  |  | O=[N+]([O-])c1c(CS(=O)(=O)c2ccccc2)nc2c(Nc3ccc(Cl)cc3)cc(Cl)cn12 | > 3.9 |  |  |  |  |  |
|  | > 100 | 500 |  |  |  |  | O=[N+]([O-])c1c(CS(=O)(=O)C2CCCCC2)nc2c(Br)cc(Cl)cn12 | > 15.6 | 900 |  | > 17.3 | > 31.2 |  |
| -0.72 |  | > 50000 |  |  |  |  | O=[N+]([O-])c1c(CSc2ccccc2)nc2c(Sc3ccc(Cl)cc3)cc(Cl)cn12 | > 15.6 | 7400 |  | > 2.1 |  |  |
|  |  |  | Insoluble |  |  |  | COc1ccc(Nc2cc(Cl)cn3c([N+](=O)[O-])c(CS(=O)(=O)c4ccccc4)nc23)cc1 | > 3.9 |  |  |  |  |  |
|  | 32.1 | > 50000 |  |  |  |  | Cc1nc2c(Br)cc(Cl)cn2c1[N+](=O)[O-] | > 125 | > 12500 | > 3.9 |  |  |  |
|  | 0.9 | 300 | Insoluble |  |  |  | O=[N+]([O-])c1c(CS(=O)(=O)c2ccccc2)nc2c([Se]c3ccc(Cl)cc3)cc(Cl)cn12 | > 7.8 | 700 | > 8.7 | > 11.1 | > 26 |  |
| -0.79 |  |  |  |  |  |  | Cc1nc2c(Sc3ccc(Cl)cc3)cc(Cl)cn2c1[N+](=O)[O-] | > 7.8 | > 12500 |  |  |  |  |
| -0.76 | > 3.1 | 1200 |  |  |  |  | Cc1cc(Br)c2nc(CS(=O)(=O)c3ccccc3)c([N+](=O)[O-])n2c1 | > 31.2 | 5600 |  | > 5.6 | > 26 |  |
|  | 1.6 | 1500 |  | > 10 |  |  | O=[N+]([O-])c1c(CS(=O)(=O)C2CCCCC2)nc2c(Sc3ccc(Cl)cc3)cc(Cl)cn12 | > 31.2 | 1900 | > 19.5 | > 16.4 | > 20.8 |  |

| Compound | Activity [1] [V] | EC50 (Leishmania infantum) [µM] | EC50 [5] [nM] | solubility [8] | EC50 (Leishmania donovani [9]) [µM] | fraction unbound at 4 h (Albumin) | half-life [10] [min] | CC50 at 72 h [2] [µM] | EC50 (Leishmania donovani [3]) [nM] | selectivity ratio [4] | selectivity ratio [6] | selectivity ratio [7] | Papp at 4 h, 100 µM [11] [×10⁻⁶ cm/s] |
| --- | --- | --- | --- | --- | --- | --- | --- | --- | --- | --- | --- | --- | --- |
| C[C@@H]1[C@H](O)[C@@H](C)/C=C/C=C/C=C/C=C/C=C/C=C/C=C/[C@H](O[C@@H]2O[C@H](C)[C@@H](O)[C@H](N)[C@@H]2O)C[C@@H]2O[C@](O)(C[C@@H](O)C[C@@H](O)[C@H](O)CC[C@@H](O)C[C@@H](O)CC(=O)O[C@H]1C)C[C@H](O)[C@H]2C(=O)O [AMPHOTERICIN B] |  | 0.06 |  |  |  |  |  |  |  |  |  |  |  |
